From ChEMBL document CHEMBL1135468 (J Med Chem, 2002)
*1 amine or outer side, *2 acyl side, *3 side chain or, on linkers, in order; H or OH if unused. Where a SMILES comes first, the peptide text is derived from it. Bridges are numbered along the chain shown (N, C = ends). [ ]: non-standard residue; d: D form. The star is where a group is joined. 6FAM = O=C1OC2(c3ccc(O)cc3Oc3cc(O)ccc32)c2cc(C(=O)*)ccc21; X1 = O=C([C@@H](O)CS[*:2])[*:1]; Orn = NCCC[C@H](N)C(=O)O; Mpa = O=C(O)CCS

How the values were obtained:
Vasopressin V2 receptor = Vasopressin V2 receptor (Homo sapiens, UniProt P30518); assay: Binding affinity towards human Vasopressin V2 receptor
Sequence of Vasopressin V2 receptor (P30518 whole entry): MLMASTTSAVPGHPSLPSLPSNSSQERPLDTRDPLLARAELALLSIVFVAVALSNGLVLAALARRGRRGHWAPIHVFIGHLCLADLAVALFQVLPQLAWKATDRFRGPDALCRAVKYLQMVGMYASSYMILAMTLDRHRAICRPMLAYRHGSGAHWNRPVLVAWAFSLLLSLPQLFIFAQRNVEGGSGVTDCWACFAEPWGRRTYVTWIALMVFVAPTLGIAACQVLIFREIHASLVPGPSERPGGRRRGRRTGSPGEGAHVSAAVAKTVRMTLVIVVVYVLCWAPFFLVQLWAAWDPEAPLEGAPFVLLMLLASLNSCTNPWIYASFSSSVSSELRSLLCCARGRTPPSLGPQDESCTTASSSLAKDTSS
Method in brief: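 Human V2 receptor stably expressed in CHO cells, butyrate-treated (5 mM, overnight); membranes at 5-10 µg protein/assay competed against 1-3 nM [3H]AVP. Fluorescent ligand ranged 1 pM-1 µM; nonspecific binding defined with 1 µM unlabeled ligand. Incubation 1 h at 30 °C. Ki from nonlinear least-squares fit of two independent experiments, each run in triplicate.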

Vasopressin V1a receptor = Vasopressin V1a receptor (Homo sapiens, UniProt P37288); assay: Binding affinity for human Vasopressin V1a receptor
Sequence of Vasopressin V1a receptor (P37288 whole entry): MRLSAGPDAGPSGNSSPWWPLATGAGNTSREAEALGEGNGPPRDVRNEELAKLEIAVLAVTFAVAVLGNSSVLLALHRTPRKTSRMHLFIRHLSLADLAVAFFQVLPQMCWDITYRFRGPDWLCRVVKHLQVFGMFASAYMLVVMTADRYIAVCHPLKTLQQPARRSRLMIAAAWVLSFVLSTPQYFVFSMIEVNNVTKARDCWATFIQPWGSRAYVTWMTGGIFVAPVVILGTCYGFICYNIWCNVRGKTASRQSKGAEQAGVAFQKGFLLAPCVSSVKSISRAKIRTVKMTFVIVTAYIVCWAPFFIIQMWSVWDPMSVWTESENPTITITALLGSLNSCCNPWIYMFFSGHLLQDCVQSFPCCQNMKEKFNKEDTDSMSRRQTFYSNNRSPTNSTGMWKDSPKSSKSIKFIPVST

Oxytocin receptor = biological target: T1, Oxytocin receptor (Homo sapiens, UniProt P30559); assay: Binding affinity for human oxytocin receptor
T1 sequence (P30559 whole entry): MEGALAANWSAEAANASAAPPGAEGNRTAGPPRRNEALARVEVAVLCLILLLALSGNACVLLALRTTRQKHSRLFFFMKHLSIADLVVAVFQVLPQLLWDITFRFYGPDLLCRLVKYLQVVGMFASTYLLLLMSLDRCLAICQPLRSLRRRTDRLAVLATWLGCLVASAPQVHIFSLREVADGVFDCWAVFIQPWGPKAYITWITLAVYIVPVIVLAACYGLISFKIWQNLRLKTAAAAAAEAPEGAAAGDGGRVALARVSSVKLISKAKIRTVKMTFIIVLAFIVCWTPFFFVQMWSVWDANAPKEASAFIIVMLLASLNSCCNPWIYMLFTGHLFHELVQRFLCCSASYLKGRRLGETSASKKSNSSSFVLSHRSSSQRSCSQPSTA

Vasopressin V1b receptor = biological target: T2, Vasopressin V1b receptor (Homo sapiens, UniProt P47901); assay: Binding affinity towards human Vasopressin V1b receptor
T2 sequence (P47901 whole entry): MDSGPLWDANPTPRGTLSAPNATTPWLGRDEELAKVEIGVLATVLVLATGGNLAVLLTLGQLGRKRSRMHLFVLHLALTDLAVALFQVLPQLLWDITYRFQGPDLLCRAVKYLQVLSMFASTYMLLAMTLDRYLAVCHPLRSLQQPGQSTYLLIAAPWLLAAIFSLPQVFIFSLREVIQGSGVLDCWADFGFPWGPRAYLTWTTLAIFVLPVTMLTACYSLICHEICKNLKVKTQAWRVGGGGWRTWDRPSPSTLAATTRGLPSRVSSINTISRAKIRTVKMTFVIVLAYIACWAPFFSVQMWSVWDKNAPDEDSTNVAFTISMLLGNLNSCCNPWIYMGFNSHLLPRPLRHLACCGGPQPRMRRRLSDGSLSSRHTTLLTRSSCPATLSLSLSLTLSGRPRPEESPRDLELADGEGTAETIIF
Method in brief: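 Competition binding on membranes from CHO cells stably expressing one human receptor, butyrate-treated (5 mM, overnight). Radioligands: OT, 200-250 pM [125I]OTA or 120-180 pM [125I]HO-LVA; V1a, 40-60 pM [125I]HO-LVA; V1b, 1-3 nM [3H]AVP. Competitor 1 pM-1 µM; nonspecific with 1 µM unlabeled ligand; 1 h, 30 °C. Ki by nonlinear least-squares, ≥3 experiments in triplicate.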

| Compound | Ki (Vasopressin V2 receptor) | Ki (Vasopressin V1a receptor) | Ki (Oxytocin receptor) | Ki (Vasopressin V1b receptor) |
| --- | --- | --- | --- | --- |
| CC[C@H](C)[C@@H]1NC(=O)[C@H](Cc2ccc(O)cc2)NC(=O)[C@@H](O)CSSC[C@@H](C(=O)N2CCC[C@H]2C(=O)N[C@@H](CCCCNC(=O)c2ccc3c(c2)C2(OC3=O)c3ccc(O)cc3Oc3cc(O)ccc32)C(=O)NCC(N)=O)NC(=O)[C@H](CC(N)=O)NC(=O)[C@H]([C@@H](C)O)NC1=O (YITNCPK(6FAM)G-NH2; linker N-5 via X1) | > 10 µM | 0.0173 µM | 0.00032 µM | 0.053 µM |
| CC[C@H](C)[C@@H]1NC(=O)[C@H](Cc2ccc(O)cc2)NC(=O)[C@@H](O)CSSC[C@@H](C(=O)N2CCC[C@H]2C(=O)N[C@@H](CCCNC(=O)c2ccc3c(c2)C2(OC3=O)c3ccc(O)cc3Oc3cc(O)ccc32)C(=O)NCC(N)=O)NC(=O)[C@H](CC(N)=O)NC(=O)[C@H]([C@@H](C)O)NC1=O (YITNCP[Orn](6FAM)G-NH2; linker N-5 via X1) | > 1 µM | 0.0118 µM | 0.00017 µM | 0.087 µM |
| CC[C@H](C)[C@@H]1NC(=O)[C@H](Cc2ccc(O)cc2)NC(=O)CCSSC[C@@H](C(=O)N2CCC[C@H]2C(=O)N[C@@H](CCCCNC(=O)c2ccc3c(c2)C2(OC3=O)c3ccc(O)cc3Oc3cc(O)ccc32)C(=O)NCC(N)=O)NC(=O)[C@H](CC(N)=O)NC(=O)[C@H]([C@@H](C)O)NC1=O ([Mpa]YITNCPK(6FAM)G-NH2; disulfide 1-6) | > 10 µM | 0.0255 µM | 0.0018 µM | 0.15 µM |
| CC[C@H](C)[C@@H]1NC(=O)[C@H](Cc2ccc(O)cc2)NC(=O)CCSSC[C@@H](C(=O)N2CCC[C@H]2C(=O)N[C@@H](CCCNC(=O)c2ccc3c(c2)C2(OC3=O)c3ccc(O)cc3Oc3cc(O)ccc32)C(=O)NCC(N)=O)NC(=O)[C@H](CC(N)=O)NC(=O)[C@H]([C@@H](C)O)NC1=O ([Mpa]YITNCP[Orn](6FAM)G-NH2; disulfide 1-6) | > 10 µM | 0.03 µM | 0.0004 µM | 0.282 µM |
